Tests used:
[1] = Body weight of CT26 tumor-bearing mice; type: in vivo, mouse; details: doxorubicin 5 mg/kg i.v. days 6, 9, 12, alone or in the combination group
Summary of the method: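 Eight-week-old male and female Balb/c mice received 1×10⁶ CT26 cells s.c. in the right flank. At 50–100 mm³, tumours were randomised into groups of 10 (half female). Doxorubicin 5 mg/kg i.v. was given on days 6, 9 and 12 post-implant, alone or combined with test peptide 5 mg/kg daily. Saline served as negative control. Body weight was recorded daily throughout treatment.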

[2] = tested on: triple negative breast cancer; details: cited from earlier work
[3] = tested on: tumor immunogenic cell death (ICD); details: cited from earlier work
[4] = doxorubicin; cited from earlier work

## COc1cccc2c1C(=O)c1c(O)c3c(c(O)c1C2=O)C[C@@](O)(C(=O)CO)C[C@@H]3O[C@H]1C[C@H](N)[C@H](O)[C@H](C)O1 [doxorubicin]
[1]
  Systemic toxicity (weight loss): slight systemic toxicity
[2]
  Effect on CD47 expression: induced CD47 expression in triple negative breast cancer
[3]
  Induction of tumor immunogenic cell death: induce tumor immunogenic cell death (ICD)
[4]
  Maximum tolerated dose: 5 mg/kg

Reference: article PMC11034909 (Advanced therapeutics, 2023)
